Results pooled from the literature.
Compare with care: the assays were run in different laboratories.
Target: NUAK family SNF1-like kinase 2 (NUAK2, Homo sapiens, UniProt Q9H093)
Residues used in one study (Q9H093 1-628): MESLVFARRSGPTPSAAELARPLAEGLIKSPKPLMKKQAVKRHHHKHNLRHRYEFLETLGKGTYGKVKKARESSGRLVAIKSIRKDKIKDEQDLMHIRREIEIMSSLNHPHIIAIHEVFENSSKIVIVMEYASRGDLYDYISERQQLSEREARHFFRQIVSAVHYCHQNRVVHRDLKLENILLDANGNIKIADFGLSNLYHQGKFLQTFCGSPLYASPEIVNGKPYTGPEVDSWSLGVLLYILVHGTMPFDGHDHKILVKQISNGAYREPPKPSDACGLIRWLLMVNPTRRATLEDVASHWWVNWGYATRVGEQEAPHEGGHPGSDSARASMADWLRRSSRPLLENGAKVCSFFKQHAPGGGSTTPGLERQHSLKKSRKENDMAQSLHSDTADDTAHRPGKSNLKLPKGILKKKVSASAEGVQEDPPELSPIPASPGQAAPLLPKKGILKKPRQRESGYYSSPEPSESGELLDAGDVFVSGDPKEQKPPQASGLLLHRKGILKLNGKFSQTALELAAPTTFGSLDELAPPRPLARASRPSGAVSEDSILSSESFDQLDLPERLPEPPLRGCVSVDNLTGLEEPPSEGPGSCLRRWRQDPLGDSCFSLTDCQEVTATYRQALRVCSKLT

| Structure (SMILES) | test | conditions | remaining binding [%] |
| --- | --- | --- | --- |
| O=C(c1ccc(Nc2nccc(-c3cc4ccccc4s3)n2)cc1)N1CCC(N2CCCC2)CC1 | binding, competition with immobilised ligand | 1 µM | 7.6 |
| COc1ncc2cc3ccccc3nc2c1C#N | cell-free assay, competition with immobilised ligand | 5 µM | 100 |
| O=C(Nc1c[nH]nc1C(=O)NC1CCNCC1)c1cc(F)cc(F)c1 | binding, competition with immobilised ligand | 1 µM | 100 |
| CNC(=O)Nc1ccc2c(c1)CC[C@@]21OC(=O)N(CC(=O)N(Cc2ccc(F)cc2)[C@@H](C)C(F)(F)F)C1=O | cell-free assay, competition with immobilised ligand | 1 µM | 74 |
| N[C@@H]1CCN(c2nccc(-c3cnn4ncccc34)n2)C1 | binding | 1 µM | 100 |
| COc1cccc(CNC(=O)c2nc3scc(COCc4ccc(C(=O)O)cc4)c3c(=O)[nH]2)c1 | cell-free assay, competition with immobilised ligand | 1 µM | 76.4 |
| O=C(NCCCN1CCOCC1)c1ccc(Nc2ncc(Cl)c(-c3ccc(Cl)s3)n2)cc1 | binding, competition with immobilised ligand | 1 µM | 0.85 |
| O=C(N1CCS(=O)(=O)CC1)N1C[C@H](c2ccc(OC(F)(F)F)cc2)C[C@H](c2nc(C3CC3)no2)C1 | cell-free assay, competition with immobilised ligand | 1 µM | 100 |
| N#Cc1ccccc1CSc1nnc2c(n1)[nH]c1ccccc12 | binding, competition with immobilised ligand | 10 µM | 93 |
| C[C@H]1CCN(c2nccc(-c3cnn4ncccc34)n2)C1 | binding | 1 µM | 79 |
| O=C(O)[C@H]1[C@H](Cn2nnc3ccccc3c2=O)CC[C@@H]1C(=O)c1ccc(OCCC2CCOCC2)cc1 | cell-free assay, competition with immobilised ligand | 1 µM | 100 |
| CN(C)c1nccc(-c2cnc3ncccn23)n1 | binding | 1 µM | 83 |
| C[C@H](NC(=O)c1cnc2n1[C@](C)(Cc1ccc(C#N)cc1)C(=O)N2c1cc(Cl)c(F)c(Cl)c1)C(=O)NC1(c2ccccn2)CC1 | cell-free assay, competition with immobilised ligand | 1 µM | 100 |
| CNC(=O)[C@@H]1CC[C@@H](n2c(-c3ccc4cnccc4c3)nc3ccc(C(=O)NCc4cccc(C(N)=O)c4)cc32)C1 | binding, competition with immobilised ligand | 1 µM | 100 |
| Cc1cnc(Nc2ccc(C(=O)N3CCC(N4CCCC4)CC3)cc2)nc1-c1cc2ccccc2s1 | binding, competition with immobilised ligand | 1 µM | 1 |
| Nc1ncc2c(n1)-c1c([nH]c3ccc(C#CC4CC4)cc13)CCCC2 | binding, competition with immobilised ligand | 1 µM | 92 |
| CCCCN(CCCC)C(=O)CN1C[C@@H](c2cc(OC)c3c(c2)OCO3)[C@H](C(=O)O)[C@H]1CC(C)(C)CCC | cell-free assay, competition with immobilised ligand | 1 µM | 100 |
| CC1CCCN1c1nccc(-c2cnn3ncccc23)n1 (stereo not shown) | binding | 1 µM | 85 |
| CS(=O)(=O)NCC[C@H](NC(=O)c1cncc2c1cnn2-c1ccc(F)cc1)c1ccnc(S(C)(=O)=O)c1 | cell-free assay, competition with immobilised ligand | 1 µM | 100 |
| c1cnn2ncc(-c3ccnc(N4CCC45COC5)n3)c2c1 | binding | 1 µM | 64 |
| C[C@@H]1CN(c2ccc3ncc(-c4ccc5[nH]nc(C6CC6)c5c4)n3n2)C[C@H](C)O1 | binding, competition with immobilised ligand | 50 nM | 89 |
| FC(F)(F)Oc1cccc(-c2cnc3ccc(-c4ccncc4)nn23)c1 | binding, competition with immobilised ligand | 5 µM | 37 |
